Experimental data: ChEMBL document CHEMBL3621072, “Design, Virtual Screening, and Synthesis of Antagonists of αIIbβ3 as Antiplatelet Agents” (J Med Chem, 2015)

The compounds below were run against T1, Integrin alpha-IIb/beta-3 (Homo sapiens, UniProt P05106+P08514) (assay: Inhibition of FITC-labeled fibrinogen binding to integrin alpha2bbeta3 open form in human washed platelets).
Summary of the method: (§1)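 Suspension of washed human platelets; αIIbβ3 binding of fluorescein isothiocyanate-labeled fibrinogen (FITC-Fg) measured, inhibition by test compound expressed as IC50. Pure enantiomers tested.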

T1 sequence (P05106 27-788 limits assumed): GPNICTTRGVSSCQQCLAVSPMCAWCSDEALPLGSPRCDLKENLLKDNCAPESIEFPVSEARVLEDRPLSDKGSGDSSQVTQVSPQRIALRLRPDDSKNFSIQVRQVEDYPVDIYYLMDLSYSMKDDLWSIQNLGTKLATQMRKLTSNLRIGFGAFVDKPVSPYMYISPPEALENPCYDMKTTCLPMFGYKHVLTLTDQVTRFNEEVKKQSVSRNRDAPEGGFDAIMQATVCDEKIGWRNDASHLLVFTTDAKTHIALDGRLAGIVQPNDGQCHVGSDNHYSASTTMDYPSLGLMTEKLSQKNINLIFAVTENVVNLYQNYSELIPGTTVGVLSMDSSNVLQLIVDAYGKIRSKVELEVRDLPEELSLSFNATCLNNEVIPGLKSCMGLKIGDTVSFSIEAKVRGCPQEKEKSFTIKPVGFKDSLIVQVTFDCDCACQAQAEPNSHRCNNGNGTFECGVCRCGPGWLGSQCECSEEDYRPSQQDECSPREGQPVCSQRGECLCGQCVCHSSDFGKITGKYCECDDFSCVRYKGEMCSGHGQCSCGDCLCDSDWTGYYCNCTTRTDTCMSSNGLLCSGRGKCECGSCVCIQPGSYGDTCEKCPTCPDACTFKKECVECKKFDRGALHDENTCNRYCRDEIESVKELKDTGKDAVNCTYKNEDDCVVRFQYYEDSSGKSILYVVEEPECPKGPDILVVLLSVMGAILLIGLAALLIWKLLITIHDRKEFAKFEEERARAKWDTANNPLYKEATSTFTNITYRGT
T1 sequence (P08514 32-887 limits assumed): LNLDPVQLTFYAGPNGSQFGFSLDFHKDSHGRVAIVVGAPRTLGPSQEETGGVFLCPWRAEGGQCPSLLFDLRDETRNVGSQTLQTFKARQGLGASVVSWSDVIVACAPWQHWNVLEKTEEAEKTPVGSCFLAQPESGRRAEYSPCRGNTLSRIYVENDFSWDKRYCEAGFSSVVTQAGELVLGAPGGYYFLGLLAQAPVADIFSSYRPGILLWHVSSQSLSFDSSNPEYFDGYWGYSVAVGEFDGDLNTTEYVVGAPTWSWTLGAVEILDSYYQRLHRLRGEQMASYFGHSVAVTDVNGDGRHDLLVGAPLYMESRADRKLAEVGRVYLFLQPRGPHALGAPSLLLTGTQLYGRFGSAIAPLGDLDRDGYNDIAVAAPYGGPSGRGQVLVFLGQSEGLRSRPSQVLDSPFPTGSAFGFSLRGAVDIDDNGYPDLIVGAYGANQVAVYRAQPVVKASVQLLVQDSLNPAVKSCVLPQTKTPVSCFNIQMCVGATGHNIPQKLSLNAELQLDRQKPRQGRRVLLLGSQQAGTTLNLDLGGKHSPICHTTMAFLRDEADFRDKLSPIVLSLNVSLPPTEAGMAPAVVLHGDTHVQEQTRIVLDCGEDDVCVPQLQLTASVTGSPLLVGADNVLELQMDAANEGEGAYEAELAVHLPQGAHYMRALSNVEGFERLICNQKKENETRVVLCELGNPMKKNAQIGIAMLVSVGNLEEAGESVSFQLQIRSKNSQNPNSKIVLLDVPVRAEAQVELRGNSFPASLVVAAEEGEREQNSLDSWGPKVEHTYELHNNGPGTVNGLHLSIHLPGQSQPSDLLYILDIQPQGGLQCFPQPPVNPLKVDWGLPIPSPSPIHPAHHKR
T1 sequence (P08514 891-1039 limits assumed): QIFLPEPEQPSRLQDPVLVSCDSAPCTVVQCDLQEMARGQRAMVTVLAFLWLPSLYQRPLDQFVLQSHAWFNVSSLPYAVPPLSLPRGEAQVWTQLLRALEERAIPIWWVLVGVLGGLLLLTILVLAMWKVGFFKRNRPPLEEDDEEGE

Row | Structure (SMILES) | IC50
1 | CCCCS(=O)(=O)N[C@H](CNC(=O)CCNC(=O)c1ccc2c(c1)CNCC2)C(=O)O | 79 nM
2 | CCCCS(=O)(=O)N[C@@H](CNC(=O)CCNC(=O)c1ccc2c(c1)CNCC2)C(=O)O | 62 nM
3 | O=C(CCNC(=O)c1ccc2c(c1)CNCC2)NC[C@H](NS(=O)(=O)c1ccccc1)C(=O)O | 0.22 nM
4 | O=C(CCNC(=O)c1ccc2c(c1)CNCC2)NC[C@@H](NS(=O)(=O)c1ccccc1)C(=O)O | 0.96 nM

These compounds were tested against T1, Integrin alpha-IIb/beta-3 (assay: Antagonist activity against integrin alpha2bbeta3 in human platelet rich plasma).
Summary of the method: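 Human platelet-rich plasma, aggregation induced by ADP and followed by Born's light-transmission method. Inhibition of aggregation by the test compound is reported as IC50. Pure enantiomers tested.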

Row | Structure (SMILES) | IC50
5 | CCc1nn2c(=O)cc(N3CCNCC3)nc2s1 | 13000 nM
6 | N=C(N)c1ccc2cc(OC(=O)c3ccc(N=C(N)N)cc3)ccc2c1 [NAFAMOSTAT] | 12500 nM

The compounds below were run against T1, Integrin alpha-IIb/beta-3 (assay: Inhibition of FITC-labeled fibrinogen binding to integrin alpha2bbeta3 closed form in human washed platelets).
Summary of the method: as §1

Row | Structure (SMILES) | IC50
7 | NCCC(=O)Nc1ccc2nc(N3CCNCC3)[nH]c(=O)c2c1 | 5 nM
8 | NCCCC(=O)Nc1ccc2nc(N3CCNCC3)[nH]c(=O)c2c1 | 2.2 nM
9 | O=C(Nc1ccc2nc(N3CCNCC3)[nH]c(=O)c2c1)C1CCNCC1 | 3.8 nM
